Like-named read-outs stand apart in the source and are kept apart here.

The source of these data is PMC7127609 (Cancer Letters, 2002).

For test [1], the system named is U937 cells. In words: Cell growth assay. As to conditions: for IC50: Homo sapiens, U-937, read-out: IC50p (50% inhibition of cell proliferation). In kind it is cell-based, human. A digest of the protocol:
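U937 cells seeded at 5×10^4 cells/ml in RPMI 1640 with 10% FBS and 2 mM glutamine, then grown with graded test compound levels at 37 °C, 5% CO2. Hemocytometer counts on days 3–5, trypan blue viability. IC50p taken from a day-3 inhibition-versus-concentration plot. Efflux arm: MRP inhibitor at 10 μM added with test compound (145 or 13 μM final), counted day 4, two quadruplicate experiments, paired t-test.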

For test [2], the system named is K562 cells. The test is described as follows: Cell growth assay. The settings on record: for IC50: Homo sapiens, K562, read-out: IC50p (50% inhibition of cell proliferation); for % of inhibition of cell proliferation: 4th day. In kind it is cell-based, human.
For test [3], the system named is U937 cells. As to conditions: cited from earlier work.
For test [4], the target named is leucine aminopeptidase. The settings on record: cited from earlier work.

Regarding `CCCCC[C@H](CC(=O)NO)C(=O)N[C@H](C(=O)N1CCC[C@H]1CO)C(C)C` [Actinonin], the values for the IC50 in test [1] and in test [2] were 11 µM and 19 µM, respectively. Further, the “% of inhibition of cell proliferation” value in test [2] (K562, 580 μM bestatin or 26 μM actinonin + verapamil (30 μM)) was found to be 78.0±6.6%.
`CC(C)C[C@H](NC(=O)[C@@H](O)[C@H](N)Cc1ccccc1)C(=O)O` [Bestatin]: the IC50 in test [1] is 108 µM; in test [2], 466 µM; in test [3] (read-out: IC50p, ref 3), 58 µM; in test [3] (read-out: IC50p, ref 6, 12), around 150 µM; in test [3] (read-out: IC50p, ref 11), 8 µM. In addition, the “% of inhibition of cell proliferation” value in test [1] (U937, 145 μM bestatin or 13 μM actinonin + MK-571 (10 μM), 4th day) was determined as 87.4±4.1%; in test [2] (K562, 580 μM bestatin or 26 μM actinonin + MK-571 (10 μM)) it was 66.0±3.7%; in test [2] (K562, 580 μM bestatin or 26 μM actinonin + MK-571 (30 μM)), 73.6±3.4%. The “change of IC50p with time of incubation” value in test [2] (K562, 3rd, 4th and 5th days, Fig. 1) was “increased significantly”. Also, in test [4], the Ki (usually a measure of affinity in units of concentration, obtained from inhibition or displacement) is 0.02 µM.
As for `COc1ccc(CCN(C)CCCC(C#N)(c2ccc(OC)c(OC)c2)C(C)C)cc1OC` (centres unmarked) [Verapamil, verapamil], the “antiproliferative effect on U937 cells” value in test [1] (U937, 10 μM) is reported as “exhibits an antiproliferative effect”.
